In one series the test system is Hepatitis C virus. Description: Inhibition of HCV 1b in Huh7 cells by replicon assay. It is filed as functional, organism-based, Hepacivirus hominis. As to conditions: Huh-7. Summed up: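 Huh-7-derived line 2209-23 stably carrying a bicistronic HCV genotype 1b replicon with a renilla luciferase reporter. Replication was read out by the reporter. The EC50 is the concentration reducing HCV replication by 50%.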
(In general: A replicon is a self-replicating genome or part of one, used to study replication in cells.)

The nature of series [1]: Cytotoxicity activity against Huh7 cells by WST assay. The class given is cell-based, Huh-7. As to conditions: human. In short, it runs like this: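 Cytotoxicity was read out as the CC50, the concentration lowering cell viability by 50%, from a WST viability readout. Cells were the HCV replicon cell line 2209-23, derived from Huh-7 and carrying a stable genotype 1b bicistronic replicon with a renilla luciferase reporter.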

Bounds are passed on as bounds.

Take `C[C@H](NP(=O)(OC[C@@]1(N=[N+]=[N-])O[C@@H](n2cnc3c(N)ncnc32)[C@H](O)[C@@H]1O)Oc1cccc2ccccc12)C(=O)OC(C)(C)C` (some centres undefined): the 50% effective concentration (EC50) (usually the concentration giving half of the maximal effect) with Hepatitis C virus was greater than 100 µM. Besides, the CC50 (commonly the concentration giving 50% cytotoxicity) in series [1] was greater than 100 µM.

For the compound `C[C@H](NP(=O)(OC[C@@]1(N=[N+]=[N-])O[C@@H](n2cnc3c(N)ncnc32)[C@H](O)[C@@H]1O)Oc1cccc2ccccc12)C(=O)OCc1ccccc1` (some centres undefined), it took 0.22 µM to reach a half-maximal effect in the series with Hepatitis C virus (EC50). Moreover, in series [1], the CC50 is greater than 100 µM.

For `CCOC(=O)[C@H](C)NP(=O)(OC[C@@]1(N=[N+]=[N-])O[C@@H](n2cnc3c(N)ncnc32)[C@H](O)[C@@H]1O)Oc1ccccc1` (some centres undefined), the EC50 in the series on Hepatitis C virus was 1.5 µM. This compound also came in with a CC50 in series [1] greater than 100 µM.

With `C[C@H](NP(=O)(OC[C@@]1(N=[N+]=[N-])O[C@@H](n2cnc3c(N)ncnc32)[C@H](O)[C@@H]1O)Oc1ccccc1)C(=O)OC(C)(C)C` (some centres undefined), the EC50 in the series on Hepatitis C virus was greater than 100 µM. Moreover, in series [1], the CC50 is greater than 100 µM.

Compound `CCOC(=O)[C@H](C)NP(=O)(OC[C@@]1(N=[N+]=[N-])O[C@@H](n2cnc3c(N)ncnc32)[C@H](O)[C@@H]1O)Oc1cccc2ccccc12` (some centres undefined) gave an EC50 in the series with Hepatitis C virus of 0.59 µM. Further, the CC50 in series [1] was greater than 100 µM.

`C[C@H](NP(=O)(OC[C@@]1(N=[N+]=[N-])O[C@@H](n2cnc3c(N)ncnc32)[C@H](O)[C@@H]1O)Oc1ccccc1)C(=O)OCc1ccccc1` (some centres undefined) gave an EC50 in the series on Hepatitis C virus of 4 µM. In series [1], this compound returned a CC50 greater than 100 µM.

Take `[N-]=[N+]=N[C@]1(CO)O[C@@H](n2cnc3c(N)ncnc32)[C@H](O)[C@@H]1O`: in the series with Hepatitis C virus, the EC50 was greater than 100 µM. Moreover, in series [1], the CC50 is greater than 100 µM.
